Measurements from publication PMC4263960 (Pediatric blood & cancer, 2013).

Assays:
COG-LL-317 cell line = assay: DIMSCAN in vitro cytotoxicity testing, COG-LL-317; assay type: cell-based
Method in brief: (§1)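 Test compound incubated with cells of a 24-line pediatric cancer panel for 96 h at 0.1 nM to 1 μM, then assessed by DIMSCAN. Relative IC50 (rIC50) derived per line. Panel comparison value is the panel rIC50 divided by the rIC50 of each cell line.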

Rh18 cell line = assay: DIMSCAN in vitro cytotoxicity testing, Rh18; assay type: cell-based
Method in brief: as §1

SK-NEP-1 Ewing xenograft = assay: PPTP in vivo xenograft testing, SK-NEP-1; set-up: species or system mice
[1] = test system: NB-EBc1 neuroblastoma xenograft; assay: PPTP in vivo xenograft testing, NB-EBc1; set-up: species or system mice
CHLA-266 cell line = assay: DIMSCAN in vitro cytotoxicity testing, CHLA-266; assay type: cell-based
Method in brief: as §1

[2] = test system: OS-31 osteosarcoma xenograft; assay: PPTP in vivo xenograft testing, OS-31; set-up: species or system mice
EW8 Ewing xenograft = assay: PPTP in vivo xenograft testing, EW8; set-up: species or system mice
Rh30 cell line = assay: DIMSCAN in vitro cytotoxicity testing, Rh30; assay type: cell-based
Method in brief: as §1

[3] = test system: Rh28 ALV rhabdomyosarcoma xenograft; assay: PPTP in vivo xenograft testing, Rh28; set-up: species or system mice
[4] = test system: NB-1691 neuroblastoma xenograft; assay: PPTP in vivo xenograft testing, NB-1691; set-up: species or system mice
[5] = test system: OS-17 osteosarcoma xenograft; assay: PPTP in vivo xenograft testing, OS-17; set-up: species or system mice
[6] = 1 mg/kg IP Q4Dx3 repeated at Day 21
[7] = NB-EBc1, 1 mg/kg IP Q4Dx3 repeated at Day 21

In the case of `C=C1C[C@@H]2CC[C@@]34C[C@H]5O[C@H]6[C@@H](O3)[C@H]3O[C@H](CC[C@@H]3O[C@H]6[C@H]5O4)CC(=O)C[C@@H]3[C@@H](OC)[C@@H](C[C@H](O)CN)O[C@H]3C[C@H]3O[C@@H](CC[C@@H]1O2)C[C@@H](C)C3=C` [Eribulin], the IC50 (COG-LL-317 cell line; 96 h, read-out: rIC50) is reported as less than 100 pM, the “Panel rIC50/Line rIC50” value (COG-LL-317 cell line; COG-LL-317) is reported as greater than 2.74 and the Relative in/out% (COG-LL-317 cell line; COG-LL-317) is reported as −99%. The “Ymin % (observed)” value (COG-LL-317 cell line; COG-LL-317) was 0.03%, the IC50 (Rh18 cell line; Homo sapiens, Rh18, 96 h, read-out: rIC50) was 830 pM and the “Panel rIC50/Line rIC50” value (Rh18 cell line; Rh18) was 0.33. The Relative in/out% (Rh18 cell line; Rh18) was −53%, the “Ymin % (observed)” value (Rh18 cell line; Rh18) was 20.92% and the EFS activity (SK-NEP-1 Ewing xenograft; 1 mg/kg IP) was “High (High activity requires: (a) an EFS T/C >2; (b) a significant difference in EFS distributions, and (c) a net reduction in median tumor volume for animals in the treated group at the end of treatment as compared to at treatment initiation)”. The Response activity (SK-NEP-1 Ewing xenograft; 1 mg/kg IP) was “High (A high level of activity is indicated by a score of 6 or more)”, the T/C volume activity (SK-NEP-1 Ewing xenograft; 1 mg/kg IP) was “High (High activity = T/C ≤0.15)” and the “EFS T/C” value (SK-NEP-1 Ewing xenograft; [6]) was greater than 4.3. The “Median final RTV (CD45%)” value (SK-NEP-1 Ewing xenograft; [6]) was 0.0, the “Tumor volume T/C” value (SK-NEP-1 Ewing xenograft; 1 mg/kg IP, Day 21 or earlier) was 0.00 and the EFS activity ([1]; NB-EBc1, 1 mg/kg IP) was “Low (Low activity = EFS T/C <2)”. For the same compound, the Response activity ([1]; NB-EBc1, 1 mg/kg IP) was “Low (low activity by a score of <2)”, the T/C volume activity ([1]; NB-EBc1, 1 mg/kg IP) was “Low (Low activity = T/C >0.45)” and the “EFS T/C” value [1, 7] was 1.1. The “Median final RTV (CD45%)” value [1, 7] was greater than 4, the Time to event [1, 7] was 4.5 and the “Tumor volume T/C” value ([1]; NB-EBc1, 1 mg/kg IP, Day 21 or earlier) was 0.82. The objective response ([1]; NB-EBc1 neuroblastoma xenograft) was “not responsive”, the “Panel rIC50/Line rIC50” value (CHLA-266 cell line; CHLA-266) was 0.71 and the Relative in/out% (CHLA-266 cell line; CHLA-266) was −79%. The “Ymin % (observed)” value (CHLA-266 cell line; CHLA-266) was 5.54%, the IC50 (CHLA-266 cell line; Homo sapiens, CHLA-266, 96 h, read-out: rIC50) was 380 pM and the EFS activity ([2]; 1 mg/kg IP) was “Int (Intermediate activity = criteria (a) and (b) above, but not having a net reduction in median tumor volume for treated animals at the end of the study)”. For the same compound, the Response activity ([2]; 1 mg/kg IP) was “Int (intermediate activity by a score of ≥2 but <6)”, the T/C volume activity ([2]; 1 mg/kg IP) was “Int (Intermediate activity = T/C ≤0.45 but >0.15)” and the “EFS T/C” value [2, 6] was greater than 2.6. The “Median final RTV (CD45%)” value [2, 6] was 1.8, the “Tumor volume T/C” value ([2]; 1 mg/kg IP, Day 21 or earlier) was 0.27 and the EFS activity (EW8 Ewing xenograft; 1 mg/kg IP) was “High (High activity requires: (a) an EFS T/C >2; (b) a significant difference in EFS distributions, and (c) a net reduction in median tumor volume for animals in the treated group at the end of treatment as compared to at treatment initiation)”. The Response activity (EW8 Ewing xenograft; 1 mg/kg IP) was “High (A high level of activity is indicated by a score of 6 or more)”, the T/C volume activity (EW8 Ewing xenograft; 1 mg/kg IP) was “High (High activity = T/C ≤0.15)” and the “EFS T/C” value (EW8 Ewing xenograft; [6]) was greater than 3.1. The “Median final RTV (CD45%)” value (EW8 Ewing xenograft; [6]) was 0.0, the “Tumor volume T/C” value (EW8 Ewing xenograft; 1 mg/kg IP, Day 21 or earlier) was 0.00 and the “Panel rIC50/Line rIC50” value (Rh30 cell line; Rh30) was 2.47. The Relative in/out% (Rh30 cell line; Rh30) was −23%, the “Ymin % (observed)” value (Rh30 cell line; Rh30) was 12.75% and the IC50 (Rh30 cell line; Rh30, 96 h, read-out: rIC50) was 110 pM. The EFS activity ([3]; 1 mg/kg IP) was “High (High activity requires: (a) an EFS T/C >2; (b) a significant difference in EFS distributions, and (c) a net reduction in median tumor volume for animals in the treated group at the end of treatment as compared to at treatment initiation)”, the Response activity ([3]; 1 mg/kg IP) was “High (A high level of activity is indicated by a score of 6 or more)” and the T/C volume activity ([3]; 1 mg/kg IP) was “Int (Intermediate activity = T/C ≤0.45 but >0.15)”. The “EFS T/C” value [3, 6] was greater than 2.4, the “Median final RTV (CD45%)” value [3, 6] was 0.0 and the “Tumor volume T/C” value ([3]; 1 mg/kg IP, Day 21 or earlier) was 0.29. For the same compound, the EFS activity ([4]; 1 mg/kg IP) was “Low (Low activity = EFS T/C <2)”, the Response activity ([4]; 1 mg/kg IP) was “Low (low activity by a score of <2)” and the T/C volume activity ([4]; 1 mg/kg IP) was “Low (Low activity = T/C >0.45)”. For the same compound, the “EFS T/C” value [4, 6] was 1.1, the “Median final RTV (CD45%)” value [4, 6] was greater than 4 and the Time to event [4, 6] was 7.9. The “Tumor volume T/C” value ([4]; 1 mg/kg IP, Day 21 or earlier) was 0.80, the EFS activity ([5]; 1 mg/kg IP) was “High (High activity requires: (a) an EFS T/C >2; (b) a significant difference in EFS distributions, and (c) a net reduction in median tumor volume for animals in the treated group at the end of treatment as compared to at treatment initiation)” and the Response activity ([5]; 1 mg/kg IP) was “High (A high level of activity is indicated by a score of 6 or more)”. For the same compound, the T/C volume activity ([5]; 1 mg/kg IP) was “Int (Intermediate activity = T/C ≤0.45 but >0.15)”, the “EFS T/C” value [5, 6] was greater than 2.3 and the “Median final RTV (CD45%)” value [5, 6] was 0.5.
